Values after ≈ are worked out from the molar mass of the structure shown.
Key:
SK-OV-3 = assay: Cytotoxicity in human ovarian tumor cell line-SKOV3, by growth inhibition assay.; assay type: functional, cell-based
Summary of the method: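 SKOV3 log-phase monolayers in α-MEM with 5% FBS, no antibiotics; 600 cells/well. After 24 h, 4 h aerobic drug exposure at 37 °C, 5% CO₂ (DMSO stock, final DMSO <1%, medium pH 7.4). Washed, then regrown 5 days. Methylene blue staining gave cell density. IC50 = 50% growth inhibition versus controls on the same plate.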

UV4 = assay: Cytotoxicity in chinese hamster ovary tumor cell line -UV4 (repair deffective ERCC-1 mutant), by growth inhibition assay.; assay type: functional, cell-based; conditions: Cricetulus griseus
Summary of the method: (§1)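 Log-phase monolayers in α-MEM with 5% FBS, no antibiotics; seeded at 200 (AA8), 300 (UV4) or 50 (EMT6) cells/well. After 24 h, exposed to drug (DMSO stock, final DMSO <1%, medium pH 7.4) for 4 h at 37 °C, 5% CO₂, aerobic. Washed, then regrown 4 days. Methylene blue staining read cell density. IC50 = 50% growth inhibition versus same-plate controls.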

CHO-AA8 = assay: Cytotoxicity in chinese hamster ovary tumor cell line-AA8, by growth inhibition assay.; assay type: functional, cell-based; conditions: Cricetulus griseus; summary of the method: as §1
EMT6 = assay: Cytotoxicity in murine mammary carcinoma tumor cell line-EMT6, by growth inhibition assay.; assay type: functional, cell-based; conditions: Mus musculus; summary of the method: as §1
[1] = Solubility in 0.1 M phosphate buffer (pH 7.0) at room temperature.; assay type: physicochemical; conditions: read-out: S
Summary of the method: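 Solid suspended in 0.1 M phosphate buffer pH 7.0, sonicated 5 min at room temperature, centrifuged 5 min. Supernatant assayed by HPLC against a standard curve of known concentrations in acetonitrile. Three determinations, averaged.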

Row | SMILES | IC50 (SK-OV-3) | IC50 (UV4) | IC50 (CHO-AA8) | IC50 (EMT6) | solubility [1]
1 | COc1ccc2[nH]c(C(=O)N3CC(CCl)c4ccc(N)cc43)cc2c1 (stereo not given) | 670 nM | 47 nM | 310 nM | 230 nM | 23 µM (≈ 8.18 µg/mL)
2 | Nc1ccc2c(c1)N(C(=O)c1cc3cc(NC(=O)c4cc5ccccc5o4)ccc3[nH]1)CC2CCl (stereo not given) | 600 nM | 87 nM | 160 nM | 190 nM | –
3 | COc1ccc2oc(C(=O)N3CC(CCl)c4ccc(N)cc43)cc2c1 (stereo not given) | 1100 nM | 120 nM | 880 nM | 640 nM | –
4 | COc1ccc2[nH]c(S(=O)(=O)N3CC(CCl)c4ccc(N)cc43)cc2c1 (stereo not given) | 2700 nM | 4300 nM | 8200 nM | 4900 nM | –
5 | COc1cc(OCCN(C)C)c2[nH]c(C(=O)N3CC(CCl)c4ccc(N)cc43)cc2c1 (stereo not given) | 160 nM | 29 nM | 140 nM | 90 nM | 47 µM (≈ 20.8 µg/mL)
6 | CN(C)CCOc1ccc2[nH]c(C(=O)N3CC(CCl)c4ccc(N)cc43)cc2c1 (stereo not given) | 260 nM | 44 nM | 160 nM | 120 nM | 700 µM (≈ 289 µg/mL)
7 | CCCC(=O)Nc1cc(/C=C/C(=O)N2CC(CCl)c3ccc(N)cc32)n(C)c1 (stereo not given) | 1900 nM | 310 nM | 2100 nM | 910 nM | –
8 | COc1cc2cc(C(=O)N3CC(CCl)c4ccc(N)cc43)[nH]c2cc1OCCN(C)C (stereo not given) | 150 nM | 39 nM | 220 nM | 110 nM | > 1200 µM
9 | COc1ccc2oc(S(=O)(=O)N3CC(CCl)c4ccc(N)cc43)cc2c1 (stereo not given) | 4400 nM | 2800 nM | 6600 nM | 2600 nM | –
10 | COc1cc2cc(C(=O)N3CC(CCl)c4ccc(N)cc43)[nH]c2c(OC)c1OC (stereo not given) | 630 nM | 55 nM | 350 nM | 270 nM | 32 µM (≈ 13.3 µg/mL)

From ChEMBL document CHEMBL1132190, “Synthesis of 1-substituted 3-(chloromethyl)-6-aminoindoline (6-amino-seco-CI) DNA minor groove alkylating agents and structure-activity relationships for their cytotoxicity” (J Med Chem, 1999)
